MBD2 inh: MBD2-methylated oligo binding inhibition. Q9UBB5. TR-FRET, MBD2 binding to methylated oligonucleotide. inhibition, % at 4.4 µM. actives 0.31% (n = 370,000). AID 686964; in the data active means inhibition above about 13%
Target sequence (Q9UBB5 whole entry, looked up): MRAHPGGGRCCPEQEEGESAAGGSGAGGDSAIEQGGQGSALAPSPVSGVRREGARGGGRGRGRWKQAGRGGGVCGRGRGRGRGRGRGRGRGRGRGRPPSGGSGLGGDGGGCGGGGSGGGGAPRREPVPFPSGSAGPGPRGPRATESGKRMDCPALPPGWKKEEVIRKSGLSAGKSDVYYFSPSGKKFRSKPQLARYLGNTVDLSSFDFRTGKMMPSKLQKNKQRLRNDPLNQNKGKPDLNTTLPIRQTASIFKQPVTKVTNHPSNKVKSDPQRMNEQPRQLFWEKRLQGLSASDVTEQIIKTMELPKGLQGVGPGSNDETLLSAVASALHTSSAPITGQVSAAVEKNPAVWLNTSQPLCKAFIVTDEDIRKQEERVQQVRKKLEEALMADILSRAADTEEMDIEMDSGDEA
UHRF1 MBD2 ctr: human UHRF1 methylated DNA binding inhibitors; AID 687016; Q96T88; inhibition, % at 4.4 µM; UHRF1 binding to methylated oligo, TR-FRET; actives 0.75% (n = 370,000); in the data active means inhibition above about 21%;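 further: UHRF1 SRA domain binding a hemimethylated CpG hairpin DNA probe; 0% = median of test compound wells and 100% = reference inhibitor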
rCAG RNA binder: r(CAG) repeat RNA binding | TO-PRO-1 dye displacement fluorescence | inhibition, % at 3 µM | actives 1.3% (n = 370,000) | AID 651821;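 active means inhibition above the plate cutoff, the mean of all test compounds on that plate plus 3 SD, cut at about 35% in these data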;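 further: 0% = DMSO alone and 100% = 100 µM mitoxantrone as full dye displacement; higher means more dye released from RNA so lower well fluorescence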
LEDGF integ inh: blocks HIV-1 LEDGF/p75-dependent DNA integration. actives 0.64% (n = 370,000). inhibition, % at 3.7 µM. TR-FRET IN-LEDGF/p75 DNA integration, Eu/Cy5. AID 743269;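 active means inhibition above the screen-wide mean plus 3 SD, cut at about 13% in these data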;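 further: signal is the Cy5 over europium emission ratio at 671 and 618 nm; 0% = plate median of compound wells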
CSN inh: blocks human CSN-mediated cullin deneddylation; Purified CSN, SCF-Nedd8-OG deneddylation, fluorescence polarization; inhibition, % at 12.5 µM; actives 0.38% (n = 360,000);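 active means pattern-corrected inhibition above about 35%, with an unprinted fluorescence ratio check between 0.5 and 1.5, limit read from the data, passing the limit was not always enough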;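 further: 0% = enzyme with substrate and 100% = substrate without enzyme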
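Schedule: reaction 90 min, room temperature / Assay system: HEK293T-derived human Csn5 enzyme / Input: Csn5 at 0.24 nM final / Measure: inhibition of Csn5 cleavage, % / Control set: substrate-only high control, full reaction low control / Technique: fluorescence polarization of the substrate / Buffer or medium: Tris/NaCl/DTT buffer, pH 7.5 / Reagent: SCFSkp2-Nedd8OG substrate at 10 nM final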
ATG4B inh: inhibitors of human ATG4B cysteine protease. Q9Y4P1. actives 0.51% (n = 340,000). AID 504462. inhibition, % at 8.33 µM. ATG4B cleavage of LC3-PLA2, NBD-HPC fluorescence, 1 h; in the data active means inhibition above about 40%
ATG4B confirm: ATG4B (human) inhibition, single-dose confirmed. shares compounds with ATG4B inh. ATG4B protease fluorescent substrate cleavage assay. inhibition, % at 8.33 µM. actives 92% (n = 320); in the data active means inhibition above about 39%
PLA2 ctr: PLA2 (human) inhibition in ATG4B counter-screen; inhibition, % at 8.33 µM; purified PLA2, NBD-C6-HPC fluorescence, 45 min; actives 66% (n = 1,600); shares compounds with ATG4B inh; in the data active means inhibition above about 50%
* = called active by the depositor; . = not tested or not shown. Most compounds without a hit are left out; they make up all but 3.1% or so of the library.

SMILES	MBD2 inh	UHRF1 MBD2 ctr	rCAG RNA binder	LEDGF integ inh	CSN inh	ATG4B inh	PLA2 ctr	others
O=C(CSc1nnc(-c2cccs2)o1)Nc1cccc2ccccc12	3	0	1	0	.	.	.
COc1ccc(CCN2C(=S)N(C)C(=O)C2CC(=O)Nc2ccc(F)cc2)cc1 (stereo unspecified)	-2	-1	2	-2	2	43*	56*
COC(=O)c1ccccc1S(=O)(=O)NC(=O)[C@H]1O[C@@H](n2ccc(=O)[nH]c2=O)[C@H](O)[C@@H]1O	-6	4	1	1	.	.	.
Cc1ccc(-c2nc(-c3cccnc3)sc2CC(=O)Nc2ccc3nc(C)sc3c2)cc1	-2	0	6	1	-12	45*	12
O=C(/C=C1\NC2(CCCC2)Cc2ccccc21)C(=O)N/N=C/c1ccc(O)c(O)c1	1	1	18	-1	3	61*	68*
O=C(O)CC/C(=C\c1ccc2c(c1)OCO2)c1nc2ccccc2s1	3	-2	18	2	-3	10	.
CC(C)C[C@H]1COc2cc(Br)ccc2S(=O)(=O)N1Cc1cn(Cc2ccco2)nn1	-4	-1	2	2	.	.	.
Cc1ccc(S(=O)(=O)Oc2ccc(C(c3c(C)[nH][nH]c3=O)c3c(C)[nH][nH]c3=O)cc2)cc1	.	.	.	.	-3	70*	68*
O=C(CN1CCCCC1)Nc1ccccc1-c1ccccc1	6	3	-9	-1	3	46*	59*
CC1CC(C)CN(C(=O)c2ccc(C(=O)c3ccccc3)cc2)C1 (stereo unspecified)	-2	0	-8	3	-5	42*	44	ATG4B confirm=66*
N#CCC(=O)Nc1ccc(C(=O)OCC(=O)N=c2sccn2Cc2ccccc2Cl)cc1	-2	-2	20	2	19	41*	57*
O=C(Nc1nc2c(cc3c4c(cccc42)CC3)s1)c1ccccc1Cl	1	-2	16	3	-1	43*	45	ATG4B confirm=60*
O=C(CSc1nc2ccccc2n1Cc1ccccc1)NN=Cc1c[nH]c2ccccc12	2	-3	13	-1	.	.	.
O=C(NCCc1ccccc1)OCc1cn(Cc2cc(F)ccc2F)nn1	0	1	-1	-6	.	.	.
S=C(NCc1ccccc1)NCc1cccc(Cl)c1	-1	3	-1	0	5	64*	78*
CC(C)CNC(=O)OCc1cn(Cc2ccc(F)c(F)c2)nn1	3	-1	-1	3	.	.	.
Cn1cccc1C(=O)NC(=O)COC(=O)CC12CC3CC(CC(Br)(C3)C1)C2	-1	-1	-3	-4	5	61*	73*
Cc1cc(N2C(=O)C(O)=C(C(=O)c3cc4ccccc4o3)C2c2ccc(Br)cc2)no1 (stereo unspecified)	0	-1	34	1	11	3	.
NC(=O)Cc1ccc(Nc2nnc(-c3ccc(O)cc3)c3ccccc23)cc1	3	-2	2	0	3	92*	91*
COc1ccc(-n2c(SCC(=O)Nc3ccc4c(c3)OCCO4)nnc2-c2ccccc2)cc1	1	-2	9	0	.	.	.
O=C(O)/C=C/C(=O)Nc1ccc(C2(c3ccc(NC(=O)/C=C/C(=O)O)cc3)c3ccccc3-c3ccccc32)cc1	2	13	19	-3	13	55*	65*
O=C(CCCn1c(=S)[nH]c2cc3c(cc2c1=O)OCO3)N1CCN(c2ccc(Cl)cc2)CC1	1	-4	1	3	5	53*	57*
C/C(=N/NC(=O)C1CC1(c1ccccc1)c1ccccc1)c1cccs1 (stereo unspecified)	-1	-4	-1	3	4	-5	.
Fc1ccc(CNC(=S)NCc2cccc(Cl)c2)cc1	3	30*	2	6	5	79*	86*
O=C(NCc1cccc(C(F)(F)F)c1)c1cc(Cl)cc(Cl)c1	1	5	2	2	3	52*	42	ATG4B confirm=60*
CCOc1ccccc1N1CCN(C2=C(NS(=O)(=O)c3cccs3)C(=O)c3ccccc3C2=O)CC1	-5	-6	9	2	0	57*	65*

Screening results deposited in PubChem by several laboratories.
